Assay outcomes from PubChem.
Only some compounds are listed: those with a hit (about 2.3% of all), similar ones and a draw of the others.
MEKK2wt PB1 HTS: raises or lowers MEK5 binding to wildtype human MEKK2 PB1 domain. Q9Y2U5. bead flow cytometry, Alexa488-MEK5 binding to MEKK2 WT; actives lie on both sides. binding response (% of control), % at 10 µM. actives 1.1% (n = 290,000); in the data active = binding response below about 67% or above about 130%
MEKK2 mut-MEK5: signal of MEK5 binding to mutant human MEKK2 PB1 domain; actives 0.35% (n = 290,000); AID 1530; bead flow cytometry, Alexa488-MEK5 binding to MEKK2 mutant; percent response, % at 10 µM; in the data active = percent response above about 24%, passing the limit was not always enough
MEKK3 PB1 HTS: modulators (inhibitors or enhancers) of MEK5 binding to human MEKK3 PB1 domain. binding response (% of control), % at 10 µM. actives 1.4% (n = 290,000). Q99759. bead-based flow cytometry, Alexa488-MEK5 binding to MEKK3; actives lie on both sides; 0 = blocked by unlabeled MEK5, 100 = vehicle;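 active = binding response more than 3 SD above or below the average of its plate-row segment, actives on both sides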;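 also: Alexa488 bead fluorescence after subtracting the streptavidin-only scavenger bead signal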
Target sequence (Q99759 whole entry, looked up, the tested form may be a part): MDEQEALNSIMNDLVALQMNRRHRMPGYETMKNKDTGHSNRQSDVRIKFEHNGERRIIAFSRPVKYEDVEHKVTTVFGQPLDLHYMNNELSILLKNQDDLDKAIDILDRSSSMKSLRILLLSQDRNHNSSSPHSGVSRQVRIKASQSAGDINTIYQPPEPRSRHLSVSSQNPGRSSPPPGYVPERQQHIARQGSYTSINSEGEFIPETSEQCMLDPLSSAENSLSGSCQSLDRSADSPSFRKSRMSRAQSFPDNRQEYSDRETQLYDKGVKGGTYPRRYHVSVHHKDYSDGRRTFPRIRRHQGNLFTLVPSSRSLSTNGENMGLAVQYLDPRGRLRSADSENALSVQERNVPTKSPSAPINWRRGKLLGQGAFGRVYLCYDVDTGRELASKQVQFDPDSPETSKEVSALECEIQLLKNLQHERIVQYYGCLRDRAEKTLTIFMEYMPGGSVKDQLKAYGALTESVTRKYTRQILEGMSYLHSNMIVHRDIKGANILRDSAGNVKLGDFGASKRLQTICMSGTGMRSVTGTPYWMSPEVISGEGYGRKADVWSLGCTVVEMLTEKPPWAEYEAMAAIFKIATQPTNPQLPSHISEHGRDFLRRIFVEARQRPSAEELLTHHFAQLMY
Arr AP2 block: blocks beta-arrestin peptide binding to AP2 adaptin. actives 0.31% (n = 340,000). FITC-arrestin peptide / GST-AP2 beads, flow cytometry; AP2 beta2 appendage carries R879A mutation. inhibition, % at 10 µM;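 active = inhibition above a set limit, near 3 SD of compounds lacking own fluorescence, cut at about 54% in these data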;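 also: plate controls were DMSO wells for no effect and 5 µM unlabelled arrestin peptide for full effect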
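Material – GST-tagged AP2 beta2-adaptin appendage (R879A) on 4 µm glutathione beads · Probe or stimulus – fluorescein-tagged arrestin peptide at 50 nM final · Timing – 12 min plus 1 h, RT · Detection – bead flow cytometry, FITC channel · Read-out basis – inhibition as reduced fluorescein signal on beads, percent · Medium – PBS plus Tween 20 (0.05%) and BSA (0.1%)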
MEKK2wt confirm: raises or lowers MEK5 binding to wildtype human MEKK2, retest; shares compounds with MEKK3 PB1 HTS; bead flow cytometry, Alexa488-MEK5 binding to MEKK2 WT; actives lie on both sides; binding response (% of control), % at 10 µM; actives 2.4% (n = 5,900); in the data active = binding response below about 16% or above about 210%; inactive = in between
MEKK2mut confirm: signal of MEK5 binding to mutant human MEKK2, retest; percent response, % at 10 µM; actives 2% (n = 5,900); bead flow cytometry, Alexa488-MEK5 binding to MEKK2 mutant; shares compounds with MEKK3 PB1 HTS; AID 1893; in the data active = percent response mostly above about 71%, no sharp cut-off; inactive = mostly below about 38%;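 also: higher means compound restores mutant binding toward wildtype level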
MEKK3-MEK5 inh: confirmation of inhibitors of MEK5 binding to human MEKK3; shares compounds with MEKK3 PB1 HTS; bead flow cytometry, Alexa488-MEK5 binding to MEKK3; active compounds read low; binding response (% of control), % at 10 µM; actives 1.8% (n = 5,900);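 active = binding response below 72% of control, or above a set upper limit, though filed actives all read lower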;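 also: 100% = DMSO only wells and 0% = binding blocked by excess unlabeled MEK5; lower values mean stronger disruption of MEK5 binding to MEKK3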
Arr AP2 CP1: blocks beta-arrestin peptide binding to human AP2 | actives 2% (n = 1,300) | shares compounds with Arr AP2 block | GST-AP2 beads, FITC arrestin peptide binding, flow cytometry; GST-fused beta2-adaptin appendage, R879A mutant | AID 504908 | inhibition, % at 10 µM;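 active = inhibition above a set limit, roughly 3 SD of non-fluorescent compound noise, cut at about 38% in these data; inactive = inhibition at or below that limit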;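 also: loss of bead fluorescence from 50 nM FITC arrestin peptide bound to appendage; 0% = negative control wells and 100% = excess unlabelled arrestin peptide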
GST GSH counter: disrupts GST binding to glutathione beads, arrestin-AP2 artifact | shares compounds with Arr AP2 block | inhibition, % at 10 µM | GST-fluorescein binding to GSH beads, fluorescence, counter-screen | actives 2% (n = 1,300);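 active = inhibition above 50%, about 3 SD of the inhibition seen with non-fluorescent compounds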;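 also: fluorescein maleimide labelled GST captured on 4 micron glutathione beads; higher means more loss of bead fluorescence from quenching or blocked binding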
The depositor's hits bear a star; / = not tested or not shown; ! = a repeat was not active; [ ] = another dose, or the depositor's remark.

SMILES | MEKK2wt PB1 HTS | MEKK2 mut-MEK5 | MEKK3 PB1 HTS | Arr AP2 block | Arr AP2 CP1 | GST GSH counter | others
CN1CCN(c2ccc(N)cc2Cl)CC1 | 101 | -1 | 105 | 59* | 17 | 52*
CN1C(=O)N(C)C(=O)C2(Cc3cc(NC(=O)c4ccccc4Cl)ccc3N3CCCC32)C1=O (centres undefined) | 100 | 1 | 97 | 56* | 5 | -2
COCCO[C@H]1CC[C@@]2(C)C(=CCC3C2CC[C@@]2(C)C3CC[C@]2(C)O)C1 (some centres undefined) | / | / | / | 13 | / | /
O=C(c1cccc([N+](=O)[O-])c1)C12CN3CN(CN(C3)C1)C2 | 95 | 1 | 94 | -5 | / | /
CCOC(=O)c1c(/N=C/c2c(O)n(-c3ccccc3F)c(=S)[nH]c2=O)sc2c1CCCC2 | 64*[inhibitor] | -34 | 91 | 84* | 14 | 24 | MEKK2wt confirm=51;MEKK2mut confirm=-23;MEKK3-MEK5 inh=92
O=C(c1ccc(Cl)cc1)C12CN3CN(CN(C3)C1)C2 | 100 | 0 | 101 | 105* | -3 | -2
O=C(O)c1[nH]c(=O)[nH]c(=O)c1F | 95 | -9 | 95 | 6 | / | /
Nc1c(C(=O)NCc2ccco2)c2nc3ccccc3nc2n1CCN1CCCCC1 | 146* | 29* | 122* | -8 | / | / | MEKK2wt confirm=139;MEKK2mut confirm=16;MEKK3-MEK5 inh=105
O=c1cccc2n1CC1CC2CN(Cc2ccc3c(c2)OCO3)C1 (centres undefined) | -1.0*[inhibitor] | -27 | 2.0*[inhibitor] | -8 | / | / | MEKK2wt confirm=109;MEKK2mut confirm=16;MEKK3-MEK5 inh=109
O=C1C2CCCC1C(N1CCCC1)CC2 (centres undefined) | 93 | -2 | 97 | 2 | / | /
COc1cccc(CNCCc2c[nH]c3ccccc23)c1OC | 147* | 44 | 107 | 20 | / | / | MEKK2wt confirm=114;MEKK2mut confirm=3;MEKK3-MEK5 inh=103
Cc1cc(OCCN2CC2)c2ccccc2n1 | 141* | 15 | 93 | / | / | / | MEKK2wt confirm=172;MEKK2mut confirm=51;MEKK3-MEK5 inh=110
CN1CCN(c2ccc(Cl)cc2N)CC1 | 101 | -4 | 97 | 9 | / | /
O=c1[nH]c(=O)n(CCc2ccccc2)c(O)c1C=NC1CC1 | 100 | -2 | 101 | 6 | / | /
Cc1nnc(SCc2nc3ccccc3c(=O)n2-c2ccccc2Cl)n1N | 100 | -5 | 97 | 13 | / | /
COc1ccc(CNCCc2c[nH]c3ccccc23)c(OC)c1OC | 118 | 8 | 105 | -3 | / | /
O=C1NC(=O)N(Cc2ccccc2)C(=O)/C1=C\C=C\c1ccco1 | 98 | 6 | 103 | 7 | / | /
C[N+]12CCC(CC1)C(=C(c1ccccc1)c1ccccc1)C2 | 103 | 1 | 100 | 66* | -15 | -8
COc1ccc(CN2CC3CC(C2)c2cccc(=O)n2C3)cc1OC (centres undefined) | 106 | 9 | 93 | -6 | / | /
CN1CCN(Cc2nc3ccccc3c(=O)[nH]2)CC1 | 102 | 8 | 103 | 23 | / | /
O=C1NC(=O)N(Cc2ccccc2)C(=O)/C1=C/N1CCCc2ccccc21 | 107 | 0 | 140* | 11 | / | / | MEKK2wt confirm=89;MEKK2mut confirm=2;MEKK3-MEK5 inh=94
O=C(NCCO)c1nsnc1NCCCl | 95 | -2 | 102 | 58* | 4 | -6
O=c1c2ccccc2[se]n1-c1ccccc1 | 115 | 14 | 117 | 92* | 125*! | 46
O=C(NC(=C(Cl)Cl)P(=O)(c1ccccc1)c1ccccc1)c1ccccc1 | 99 | -2 | 102 | 25 | / | /
CN1C(=O)N(C)C(=O)C2(Cc3cc(NC(=O)c4ccccc4)ccc3N3CCCC32)C1=O (centres undefined) | 96 | 1 | 99 | -2 | / | /
c1ccc2cc(C3N4CCCN34)ccc2c1 (centres undefined) | 94 | -9 | 103 | 3 | / | /
COc1cccc(-n2c(O)c(C=NCCN3CCOCC3)c(=O)[nH]c2=O)c1 | 103 | 1 | 103 | -2 | / | /
